# Laboratory results published in ChEMBL document CHEMBL4043179, “Triple reuptake inhibitors: Design, synthesis and structure-activity relationship of benzylpiperidine-tetrazoles” (Bioorg Med Chem, 2017).
# Columns and labels:
# Format in all cases: cell-based
# [1] = target: T1, Sodium-dependent serotonin transporter (Homo sapiens, UniProt P31645); assay: Inhibition of re-uptake of [3H]-5-HT at human SERT at 10 uM expressed in HEK293 cells by liquid scintillation counting
# Target sequence in this assay (P31645 whole entry, looked up): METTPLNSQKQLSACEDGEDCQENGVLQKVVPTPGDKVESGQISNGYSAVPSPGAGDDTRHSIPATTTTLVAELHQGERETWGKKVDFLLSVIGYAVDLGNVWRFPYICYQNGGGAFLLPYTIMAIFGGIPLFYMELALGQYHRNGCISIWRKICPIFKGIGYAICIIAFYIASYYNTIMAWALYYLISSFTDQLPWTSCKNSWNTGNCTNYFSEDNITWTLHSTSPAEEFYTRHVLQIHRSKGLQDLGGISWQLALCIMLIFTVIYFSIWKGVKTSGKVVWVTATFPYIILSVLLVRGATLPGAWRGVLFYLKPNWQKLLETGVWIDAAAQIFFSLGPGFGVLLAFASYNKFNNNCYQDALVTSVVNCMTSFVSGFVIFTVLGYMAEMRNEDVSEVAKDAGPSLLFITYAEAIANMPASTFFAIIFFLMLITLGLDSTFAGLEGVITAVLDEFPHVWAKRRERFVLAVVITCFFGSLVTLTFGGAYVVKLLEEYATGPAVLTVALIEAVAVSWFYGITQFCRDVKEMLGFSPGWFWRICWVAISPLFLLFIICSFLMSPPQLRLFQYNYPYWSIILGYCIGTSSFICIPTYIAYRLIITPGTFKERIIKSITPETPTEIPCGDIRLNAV
# [2] = target: T2, Sodium-dependent noradrenaline transporter (Homo sapiens, UniProt P23975); assay: Inhibition of re-uptake of [3H]-NE at human NET at 10 uM expressed in HEK293 cells by liquid scintillation counting
# T2 sequence (P23975 whole entry): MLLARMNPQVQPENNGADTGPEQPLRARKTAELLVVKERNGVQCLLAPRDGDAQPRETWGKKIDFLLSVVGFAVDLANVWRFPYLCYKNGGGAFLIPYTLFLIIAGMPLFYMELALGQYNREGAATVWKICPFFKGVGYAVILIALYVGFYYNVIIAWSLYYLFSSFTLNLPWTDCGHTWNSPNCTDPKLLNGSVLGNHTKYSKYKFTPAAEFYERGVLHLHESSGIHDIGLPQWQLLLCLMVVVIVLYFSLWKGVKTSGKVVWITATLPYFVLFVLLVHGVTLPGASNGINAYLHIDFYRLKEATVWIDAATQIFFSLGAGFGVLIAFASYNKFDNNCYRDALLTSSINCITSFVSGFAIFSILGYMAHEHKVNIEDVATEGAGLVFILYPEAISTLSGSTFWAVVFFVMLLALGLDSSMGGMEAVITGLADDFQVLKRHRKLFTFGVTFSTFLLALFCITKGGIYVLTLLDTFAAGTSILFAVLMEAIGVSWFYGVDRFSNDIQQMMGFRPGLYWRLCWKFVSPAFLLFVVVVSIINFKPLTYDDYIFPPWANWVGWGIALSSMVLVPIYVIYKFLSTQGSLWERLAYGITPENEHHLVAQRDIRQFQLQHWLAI
# [3] = target: T3, Sodium-dependent dopamine transporter (Homo sapiens, UniProt Q01959); assay: Inhibition of re-uptake of [3H]-DA at human DAT at 10 uM expressed in HEK293 cells by liquid scintillation counting
# T3 sequence (Q01959 whole entry): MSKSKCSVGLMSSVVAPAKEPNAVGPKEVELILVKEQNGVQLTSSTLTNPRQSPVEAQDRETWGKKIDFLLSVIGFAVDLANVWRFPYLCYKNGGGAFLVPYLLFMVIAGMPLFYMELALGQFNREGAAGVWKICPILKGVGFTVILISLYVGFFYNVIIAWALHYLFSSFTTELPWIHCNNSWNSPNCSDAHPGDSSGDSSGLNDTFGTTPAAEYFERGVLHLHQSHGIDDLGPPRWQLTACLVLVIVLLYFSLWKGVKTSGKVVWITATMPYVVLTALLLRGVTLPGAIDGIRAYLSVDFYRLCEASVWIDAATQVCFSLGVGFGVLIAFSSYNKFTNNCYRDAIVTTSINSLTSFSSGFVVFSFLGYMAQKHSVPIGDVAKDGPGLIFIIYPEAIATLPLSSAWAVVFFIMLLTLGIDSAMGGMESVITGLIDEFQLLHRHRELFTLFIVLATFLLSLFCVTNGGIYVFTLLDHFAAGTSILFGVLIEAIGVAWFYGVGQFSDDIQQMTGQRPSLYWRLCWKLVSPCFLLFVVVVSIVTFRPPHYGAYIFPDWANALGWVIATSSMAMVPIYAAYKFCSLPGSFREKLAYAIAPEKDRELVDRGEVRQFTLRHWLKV
# [4] = target: T1, Sodium-dependent serotonin transporter; assay: Inhibition of re-uptake of [3H]-5-HT at human SERT expressed in HEK293 cells by liquid scintillation counting
# Target sequence in this assay (P31645 whole entry): as the sequence (P31645 whole entry, looked up) above
# [5] = target: T2, Sodium-dependent noradrenaline transporter; assay: Inhibition of re-uptake of [3H]-NE at human NET expressed in HEK293 cells by liquid scintillation counting
# Summary of the method: (§1)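 HEK-293 cells were grown in medium with fetal bovine serum and transfected with human DAT or NET. Uptake of radiolabelled [3H]-DA or [3H]-NE, each at 20 nM in the assay, was measured by liquid scintillation counting. The method follows a literature procedure with slight modification, and reference reuptake inhibitors were run alongside.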
# [6] = target: T3, Sodium-dependent dopamine transporter; assay: Inhibition of re-uptake of [3H]-DA at human DAT expressed in HEK293 cells by liquid scintillation counting; summary of the method: as §1
SMILES,inhibition [1],inhibition [2],inhibition [3],IC50 [4],IC50 [5],IC50 [6]
CC(=O)c1cccc(-c2nnnn2CCN2CCC(Cc3ccccc3)CC2)c1,> 55%,> 55%,> 55%,4.05 µM,3.08 µM,14.6 µM
COc1ccc(-c2nnnn2CCCN2CCC(Cc3ccccc3)CC2)cc1,> 55%,> 55%,> 55%,4.05 µM,5.52 µM,> 10 µM
O=[N+]([O-])c1ccc(-c2nnnn2CCCN2CCC(Cc3ccccc3)CC2)cc1,> 55%,> 55%,> 55%,5.25 µM,5.02 µM,> 10 µM
Brc1cccc(-c2nnnn2CCCN2CCC(Cc3ccccc3)CC2)c1,> 55%,> 55%,> 55%,> 10 µM,4.34 µM,> 10 µM
c1ccc(CC2CCN(CCn3nnnc3-c3cccc4ccccc34)CC2)cc1,> 55%,> 55%,> 55%,> 10 µM,> 10 µM,> 10 µM
Brc1ccccc1-c1nnnn1CCCN1CCC(Cc2ccccc2)CC1,> 55%,> 55%,> 55%,5.13 µM,3.46 µM,> 10 µM
FC(F)(F)c1cccc(-c2nnnn2CCCN2CCC(Cc3ccccc3)CC2)c1,> 55%,> 55%,> 55%,8.81 µM,5.1 µM,3.74 µM
Clc1cccc(-c2nnnn2CCCN2CCC(Cc3ccccc3)CC2)c1Cl,> 55%,> 55%,> 55%,3.96 µM,3.45 µM,> 10 µM

# Compounds with a lower IC50 [4], results first:
inhibition [1],inhibition [2],inhibition [3],IC50 [4],IC50 [5],IC50 [6],SMILES
> 55%,> 55%,> 55%,2 µM,2.28 µM,3.29 µM,Fc1ccc(-c2nnnn2CCCN2CCC(Cc3ccccc3)CC2)cc1
> 55%,> 55%,> 55%,0.54 µM,3 µM,5.04 µM,CC(=O)c1cccc(-c2nnnn2CCCN2CCC(Cc3ccccc3)CC2)c1
> 55%,> 55%,> 55%,1.35 µM,3.59 µM,5.18 µM,Clc1cccc(-c2nnnn2CCCN2CCC(Cc3ccccc3)CC2)c1
> 55%,> 55%,> 55%,0.88 µM,3.03 µM,4.02 µM,c1ccc(CC2CCN(CCCn3nnnc3-c3ccccc3)CC2)cc1
> 55%,> 55%,> 55%,1.24 µM,1.35 µM,1.98 µM,O=[N+]([O-])c1ccc(-c2nnnn2CCN2CCC(Cc3ccccc3)CC2)cc1
> 55%,> 55%,> 55%,0.31 µM,2.51 µM,6 µM,c1ccc(CC2CCN(CCCn3nnnc3-c3cccc4ccccc34)CC2)cc1
> 55%,> 55%,> 55%,1.32 µM,3.96 µM,6.55 µM,Clc1ccccc1-c1nnnn1CCCN1CCC(Cc2ccccc2)CC1
> 55%,> 55%,> 55%,3.13 µM,2.58 µM,8.32 µM,Clc1ccc(-c2nnnn2CCCN2CCC(Cc3ccccc3)CC2)cc1
